{"data": "Measured values collected from several papers", "target": "Tyrosine-protein kinase Lyn (LYN, Homo sapiens, UniProt P07948)", "note": "Lines come from different studies, so protocols differ."}
{"SMILES": "N#CC1(c2ccccn2)CCN(Cc2cc(C(=O)O)c(=O)n3ccccc23)CC1", "assay": "cell-free assay, competition with immobilised ligand", "setting": "1 µM", "endpoint": "remaining binding", "result": "100%"}
{"SMILES": "CC(C)(C)c1cc(C=C(C#N)C#N)cc(Br)c1O", "assay": "enzyme activity, inhibitor", "setting": "0.5 µM", "endpoint": "remaining activity", "result": "74.1%"}
{"SMILES": "Cn1cc(-c2cc(F)cc(N3CCn4c(cc5c4CCCC5)C3=O)c2CO)cc(Nc2ccc(N3CCN(C4COC4)CC3)cn2)c1=O", "assay": "enzyme activity, inhibitor", "setting": "0.1 µM", "endpoint": "inhibition", "result": "12%"}
{"SMILES": "Cc1nn(C)cc1-c1nc2c(N3CCN(Cc4ccc(Cl)cc4)CC3)c(Cl)cnc2[nH]1", "assay": "binding, competition with immobilised ligand", "setting": "1 µM", "endpoint": "remaining binding", "result": "86%"}
{"SMILES": "Cn1cncc1[C@](O)(COc1ccc(C#N)cc1-c1ccc(OC(F)(F)F)cc1)c1ccc(C#N)cc1", "assay": "cell-free assay, competition with immobilised ligand", "setting": "1 µM", "endpoint": "remaining binding", "result": "90%"}
{"SMILES": "Cc1ncc(C)n2nc(/C=C/c3nc(N4CCCC4)cc(N4CCOCC4)n3)nc12", "assay": "enzyme activity, inhibitor", "setting": "10 µM", "endpoint": "inhibition", "result": "-13%"}
{"SMILES": "COc1ncccc1-c1cnn2ccc(N3CCN(C(=O)OC(C)C)CC3)nc12", "assay": "binding, competition with immobilised ligand", "setting": "1 µM", "endpoint": "remaining binding", "result": "79%"}
{"SMILES": "O=c1[nH]c2ccccc2n1C1CCN(Cc2ccc(-c3[nH]c4cc5ncnc5cc4nc3-c3ccccc3)cc2)CC1", "assay": "enzyme activity", "setting": "0.5 µM", "endpoint": "remaining activity", "result": "102%"}
{"SMILES": "O=C(Nc1cccnn1)N1CCN([C@@H]2CCOc3cc(C(F)(F)F)ccc32)CC1", "assay": "enzyme activity, inhibitor", "setting": "20 µM", "endpoint": "inhibition", "result": "-4%"}
